The subject of assay [1] is A-375. Kind of assay: Induction of morphological differentiation in human A375 cells assessed as dentritic-like extension at 5 to 10 uM after 96 hrs by phase contrast microscopy.
The test system of assay [2] is A-375. Kind of assay: Induction of human A375 cell differentiation assessed as formation of vimentin intermediate filament at 20 uM after 96 hrs by immunofluorescence analysis. In kind it is functional, cell-based. The method in brief: (§1)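 A375 cells cultured 96 h with drug, then fixed in 4% paraformaldehyde for 10 min and permeabilized in 0.2% Triton X-100/PBS for 5 min. Immunostained for tubulin and vimentin, nuclei counterstained with DAPI.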

The subject of assay [3] is A-375. In words: Induction of apoptosis in human A375 cells seeded as low density at 20 uM after 96 hrs by propidium iodide staining-based FACS analysis. For orientation: Flow cytometry measures light scatter and fluorescence of single cells or particles in a stream.
For assay [4], the system named is A-375. Kind of assay: Induction of human A375 cell differentiation assessed as microtubule reorganization at 20 uM after 96 hrs by immunofluorescence analysis. It counts as functional, cell-based. The gist of the method: as §1
Assay [5] relates to A-375. Kind of assay: Antiproliferative activity against human A375 cells at 5 to 10 uM by trypan blue assay. In kind it is functional, cell-based. Particulars: TDE = time-dependent effect. The method in brief: (§2)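 A375 cells plated at (20-50) × 10^3 per 35 mm dish in DMEM/10% FCS. Drug in DMSO added, renewed every 48 h; DMSO alone for controls. After 48 or 96 h, viable cells counted twice per sample by Coulter counter, with trypan blue check. Cells at time t divided by cells seeded, relative to DMSO control as 100%. Mean and SD: four experiments for dose series (5, 10, 20 μM, 96 h), three for time course (5 or 10 μM).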

In assay [6] the test system is A-375. In words: Antiproliferative activity against human A375 cells at 20 uM after 96 hrs by trypan blue assay. In kind it is functional. The method in brief:
as §2

Assay [7] deals with A-375. Kind of assay: Induction of apoptosis in human A375 cells seeded as high density at 20 uM after 96 hrs by propidium iodide staining-based FACS analysis.
The test system of assay [8] is A-375. Kind of assay: Antiproliferative activity against human A375 cells assessed as cell growth at 25 uM after 96 hrs by trypan blue assay. To be noted: A-375, 96 h, read-out: Activity. It counts as functional. The method in brief: (§3)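 A375 melanoma cells grown in DMEM with 10% FCS at 37 °C, 5% CO2; compounds added in DMSO after 56 h (DMSO 0.005% final for controls). Medium with drug renewed every 48 h. After 96 h, cells harvested and Coulter-counted, with trypan blue exclusion for viability. Counts given as % of DMSO controls; data pooled from three experiments.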

The subject of assay [9] is A-375. Kind of assay: Antiproliferative activity against human A375 cells assessed as cell growth at 15 uM after 96 hrs by trypan blue assay. In kind it is functional. Particulars: A-375, 96 h, read-out: Activity. The method in brief: as §3
The test system of assay [10] is A-375. In words: Antitumor activity against human A375 cells xenografted in athymic nude Harlan mouse assessed as reduced tumor growth at 20 mg/kg, ip administered daily 5 days pre week measured every other day. In general terms: A xenograft is tissue or cells of one species grown in another, often human tumour cells in immunodeficient mice.
Assay [11] has as its system A-375. Kind of assay: Antiproliferative activity against human A375 cells assessed as cell growth at 350 uM after 96 hrs by trypan blue assay. It counts as functional. Particulars: A-375, 96 h, read-out: Activity. The gist of the method:
(§4)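 A375 melanoma cells were grown in DMEM with 10% FCS, 2 mM L-glutamine and penicillin/streptomycin at 37 °C in 5% CO2, and plated at (20–50) × 10^3 cells per 35 mm plate. Once adherent (56 h), compound in DMSO was added (DMSO 0.005% final), with fresh drug medium every 48 h. After 96 h, viable cells were counted twice by Coulter counter, with trypan blue exclusion. Results are % of DMSO control, pooled from three experiments.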

Assay [12] has as its system A-375. Kind of assay: Antiproliferative activity against human A375 cells at 350 uM after 96 hrs by trypan blue assay. In kind it is functional. The gist of the method:
as §4

In assay [13] the test system is A-375. In words: Antiproliferative activity against human A375 cells assessed as morphological changes at 5 to 10 uM after 96 hrs by phase contrast microscopy. In kind it is functional, cell-based. The method in brief:
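A375 cultures in DMEM/10% FCS exposed to 5, 7.5 or 10 μM drug in DMSO; DMSO-only controls. Dendritic-like extensions scored under phase-contrast or bright-field microscopy.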

The subject of assay [14] is A-375. In words: Antiproliferative activity against human A375 cells after 96 hrs by trypan blue assay. It counts as functional, cell-based. The gist of the method:
as §3

In assay [15] the test system is A-375. In words: Induction of apoptosis in human A375 cells assessed as necrotic cells at 25 uM after 96 hrs by propidium iodide staining-based FACS analysis. It counts as functional, cell-based.
For assay [16], the system named is A-375. Kind of assay: Induction of apoptosis in human A375 cells after 96 hrs by propidium iodide staining-based FACS analysis. It counts as functional, cell-based. The method in brief:
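A375 cells seeded at low (100 000) or high (300 000) density per 25 cm2 flask and cultured 96 h with 20 μM compound. Harvested for biparametric FACS: DNA content by PI uptake (linear) against side scatter (log); at least 10 000 cells per sample. Apoptotic fraction given as mean and SD of three experiments.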

Active and inactive are the calls of the source. The calls are words filed in the database; no cut-off is given here.

`CCC(C)Sc1nc([C@@H](CC)c2c(F)cccc2F)c(C)c(=O)[nH]1` (stereo partly drawn): the outcome in the assay with A-375 [1], with A-375 [2], with A-375 [4] and in the assay with A-375 [7] was Active. In the assay with A-375 [3], the outcome was inactive. For the same compound, the Activity entry was “tde” in the assay with A-375 [5] and 70% with A-375 [6].
For `CCC(c1nc(SC2CCCC2)[nH]c(=O)c1C)c1c(F)cccc1F` (stereo not drawn), in the assay with A-375 [8], the growth at 25 µM is 5%.
Take `O=C1Nc2ccc(Cl)cc2[C@@](C#CC2CC2)(C(F)(F)F)O1` [EFAVIRENZ]: the growth at 15 µM in the assay with A-375 [9] was determined as 51%. In addition, the outcome with A-375 [10] was Active.
As for `CCC(c1cc(O)nc(SC2CCCC2)n1)c1c(F)cccc1F` (stereo not drawn), the growth at 25 µM in the assay with A-375 [8] was 22%.
Still for that read-out and setting: the figure for `CCC(c1nc(SC(C)C)[nH]c(=O)c1C)c1c(F)cccc1F` (stereo not drawn) is 12%; for `CCC(c1nc(S)[nH]c(=O)c1C)c1c(F)cccc1F` (stereo not drawn) it is 76%.
Same read-out and setting: the figure for `CCC(c1cc(=O)[nH]c(S)n1)c1c(F)cccc1F` (stereo not drawn) is 100%; for `CCC(c1cc(=O)[nH]c(SC)n1)c1c(F)cccc1F` (stereo not drawn) it is 13%.
Turning to `Cc1ccnc2c1NC(=O)c1cccnc1N2C1CC1` [NEVIRAPINE], the growth at 350 µM with A-375 [11] amounted to 35%. The compound further yielded an Activity with A-375 [12] of 50%. Further, the result in the assay with A-375 [2] and in the assay on A-375 [4] was Active. The outcome in the assay on A-375 [3] and with A-375 [7] was inactive.
`CCC(c1nc(SC)[nH]c(=O)c1C)c1c(F)cccc1F` (stereo not drawn): the growth at 25 µM with A-375 [8] is 40%.
Still for that read-out and setting: the value for `CCC(c1cc(O)nc(SC(C)C)n1)c1c(F)cccc1F` (stereo not drawn) was 19%.
On to `CCC(C)Sc1nc([C@H](CC)c2c(F)cccc2F)c(C)c(=O)[nH]1` (stereo partly drawn), for which the outcome in the assay with A-375 [1], in the assay on A-375 [10], in the assay with A-375 [2], with A-375 [4] and in the assay on A-375 [7] was Active. For the same compound, the result with A-375 [3] was inactive. Also, the figures for the Activity entry in the assay on A-375 [5] and in the assay on A-375 [6] were “tde” and 70%, respectively.
Turning to `CCC(C)Sc1nc(C(CC)c2c(F)cccc2F)c(C)c(=O)[nH]1` (mixture of isomers), the outcome in the assay on A-375 [13], in the assay on A-375 [10] and in the assay on A-375 [15] was Active. Also, in the assay with A-375 [8], the growth at 25 µM came to 5%. In addition, the Activity entry in the assay with A-375 [14] and in the assay with A-375 [16] was “Dose-dependent effect” in each case.
As for `CCC(C)Sc1nc(C(CC)c2c(F)cccc2F)cc(=O)[nH]1` (stereo not drawn), in the assay on A-375 [8], the growth at 25 µM stood at 13%.

These data come from ChEMBL document CHEMBL1817664, “Modulation of cell differentiation, proliferation, and tumor growth by dihydrobenzyloxopyrimidine non-nucleoside reverse transcriptase inhibitors” (2011).
